# Assay results as given in ChEMBL document CHEMBL2150991, “Synthesis of novel N-branched acyclic nucleoside phosphonates as potent and selective inhibitors of human, Plasmodium falciparum and Plasmodium vivax 6-oxopurine phosphoribosyltransferases” (J Med Chem, 2012).
# How the values were obtained:
# L1210 = assay: Cytostatic activity against mouse L1210 cells; format: ADME, cell-based
# [1] = Cytotoxicity against cat CRFK cells; format: cell-based, Felis catus
# [2] = Cytostatic activity against human HeLaS3 cells; format: ADME, cell-based; conditions: hela s3
# HL-60 = assay: Cytostatic activity against human HL60 cells; format: ADME, cell-based
# [3] = Cytotoxicity african green monkey Vero cells; format: cell-based; conditions: chlorocebus sabaeus
# [4] = Cytotoxicity against human HEL cells; format: cell-based
# [5] = Inhibition of Plasmodium vivax HGPRT using Prib-PP as substrate by spectrophotometric assay in presence of guanine
# In short: (§1)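 Continuous spectrophotometric assay at 25 °C in 0.1 M Tris-HCl, 10 mM MgCl₂, pH 7.4. PRib-PP is the variable substrate. Guanine is held fixed at a saturating 60 μM. Values are apparent Ki, since only one concentration of the second substrate was used. Each was calculated from Km(app) = Km(1 + [I]/Ki(app)).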
# [6] = target: T1, Hypoxanthine-guanine phosphoribosyltransferase (Homo sapiens, UniProt P00492); assay: Inhibition of human HGPRT using Prib-PP as substrate by spectrophotometric assay in presence of guanine; in short: as §1
# T1 sequence (P00492 whole entry): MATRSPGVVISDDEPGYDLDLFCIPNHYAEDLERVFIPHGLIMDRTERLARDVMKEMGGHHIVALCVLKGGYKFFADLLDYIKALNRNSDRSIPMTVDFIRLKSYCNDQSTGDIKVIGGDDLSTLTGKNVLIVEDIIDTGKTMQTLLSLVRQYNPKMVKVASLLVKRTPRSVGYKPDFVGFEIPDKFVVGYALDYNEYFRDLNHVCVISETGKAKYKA
# CCRF-CEM = assay: Cytostatic activity against human CCRF-CEM cells; format: ADME, cell-based
# [7] = Inhibition of Plasmodium falciparum recombinant HGPRT expressed in Escherichia coli using Prib-PP as substrate by spectrophotometric assay in presence of guanine; in short: as §1
Structure (SMILES),Ki [6],Activity (L1210),CC50 [1],Activity [2],Activity (HL-60),CC50 [3],CC50 [4],Ki [5],Activity (CCRF-CEM),Ki [7]
O=c1[nH]cnc2c1ncn2CCN(CCP(=O)(O)O)CCP(=O)(O)O,3000 nM,Non-toxic,> 100 µg/mL,Non-toxic,Non-toxic,> 100 µg/mL,> 100 µg/mL,13000 nM,Non-toxic,
N#CCCN(CCn1cnc2c(=O)[nH]c(N)nc21)CCP(=O)(O)O,70 nM,Non-toxic,> 100 µg/mL,Non-toxic,Non-toxic,> 100 µg/mL,> 100 µg/mL,300 nM,Non-toxic,200 nM
Nc1nc2c(ncn2CCN(CCP(=O)(O)O)CCP(=O)(O)O)c(=O)[nH]1,200 nM,Non-toxic,> 100 µg/mL,Non-toxic,Non-toxic,> 100 µg/mL,> 100 µg/mL,900 nM,Non-toxic,300 nM
N#CCCCN(CCn1cnc2c(=O)[nH]c(N)nc21)CCP(=O)(O)O,600 nM,Non-toxic,> 100 µg/mL,Non-toxic,Non-toxic,> 100 µg/mL,> 100 µg/mL,8000 nM,Non-toxic,4000 nM
COC(=O)CCN(CCn1cnc2c(=O)[nH]c(N)nc21)CCP(=O)(O)O,500 nM,Non-toxic,> 100 µg/mL,Non-toxic,Non-toxic,> 100 µg/mL,> 100 µg/mL,4000 nM,Non-toxic,100 nM
Nc1nc2c(ncn2CCNCCP(=O)(O)O)c(=O)[nH]1,,Non-toxic,,Non-toxic,Non-toxic,,> 100 µg/mL,11000 nM,Non-toxic,16000 nM
O=c1[nH]cnc2c1ncn2CCNCCP(=O)(O)O,,Non-toxic,,Non-toxic,Non-toxic,,> 100 µg/mL,≥ 250000 nM,Non-toxic,≥ 200000 nM
N#CCCCN(CCn1cnc2c(=O)[nH]cnc21)CCP(=O)(O)O,29000 nM,Non-toxic,> 100 µg/mL,Non-toxic,Non-toxic,> 100 µg/mL,> 100 µg/mL,> 230000 nM,Non-toxic,6000 nM
N#CCCN(CCn1cnc2c(=O)[nH]cnc21)CCP(=O)(O)O,2400 nM,Non-toxic,> 100 µg/mL,Non-toxic,Non-toxic,> 100 µg/mL,> 100 µg/mL,700 nM,Non-toxic,200 nM
N#CCN(CCn1cnc2c(=O)[nH]c(N)nc21)CCP(=O)(O)O,,Non-toxic,> 100 µg/mL,Non-toxic,Non-toxic,> 100 µg/mL,53 µg/mL,,Non-toxic,
COC(=O)CCCN(CCn1cnc2c(=O)[nH]c(N)nc21)CCP(=O)(O)O,100 nM,Non-toxic,> 100 µg/mL,Non-toxic,Non-toxic,> 100 µg/mL,> 100 µg/mL,> 200000 nM,Non-toxic,1300 nM
CCOC(=O)CN(CCn1cnc2c(=O)[nH]c(N)nc21)CCP(=O)(O)O,100 nM,Non-toxic,> 100 µg/mL,Non-toxic,Non-toxic,> 100 µg/mL,> 100 µg/mL,1500 nM,Non-toxic,1700 nM

# The next lines start with results.
Ki [6],Structure (SMILES),Activity (L1210),CC50 [1],Activity [2],Activity (HL-60),CC50 [3],CC50 [4],Ki [5],Activity (CCRF-CEM),Ki [7]
32000 nM,O=C(O)CN(CCn1cnc2c(=O)[nH]cnc21)CCP(=O)(O)O,Non-toxic,> 100 µg/mL,Non-toxic,Non-toxic,> 100 µg/mL,> 100 µg/mL,178000 nM,Non-toxic,
> 200000 nM,COC(=O)CCN(CCn1cnc2c(=O)[nH]cnc21)CCP(=O)(O)O,Non-toxic,> 100 µg/mL,Non-toxic,Non-toxic,> 100 µg/mL,> 100 µg/mL,21000 nM,Non-toxic,100 nM
100 nM,Nc1nc2c(ncn2CCN(CCCC(=O)O)CCP(=O)(O)O)c(=O)[nH]1,Non-toxic,> 100 µg/mL,Non-toxic,Non-toxic,> 100 µg/mL,> 100 µg/mL,25000 nM,Non-toxic,
1400 nM,Nc1nc2c(ncn2CCN(CCP(=O)(O)O)CC(=O)O)c(=O)[nH]1,Non-toxic,> 100 µg/mL,Non-toxic,Non-toxic,> 100 µg/mL,> 100 µg/mL,28000 nM,Non-toxic,700 nM
5400 nM,O=C(O)CCCN(CCn1cnc2c(=O)[nH]cnc21)CCP(=O)(O)O,Non-toxic,> 100 µg/mL,Non-toxic,Non-toxic,> 100 µg/mL,> 100 µg/mL,1600 nM,Non-toxic,≥ 210000 nM
5500 nM,O=c1[nH]cnc2c1ncn2CCN(CCO)CCP(=O)(O)O,Non-toxic,> 100 µg/mL,Non-toxic,Non-toxic,> 100 µg/mL,> 100 µg/mL,21000 nM,Non-toxic,2600 nM
> 240000 nM,O=C(O)CCN(CCn1cnc2c(=O)[nH]cnc21)CCP(=O)(O)O,Non-toxic,> 100 µg/mL,Non-toxic,Non-toxic,> 100 µg/mL,> 100 µg/mL,41000 nM,Non-toxic,400 nM
70 nM,Nc1nc2c(ncn2CCN(CCO)CCP(=O)(O)O)c(=O)[nH]1,Non-toxic,,Non-toxic,Non-toxic,,> 100 µg/mL,1400 nM,Non-toxic,200 nM
2600 nM,CCOC(=O)CN(CCn1cnc2c(=O)[nH]cnc21)CCP(=O)(O)O,Non-toxic,> 100 µg/mL,Non-toxic,Non-toxic,> 100 µg/mL,> 100 µg/mL,11000 nM,Non-toxic,1900 nM
35000 nM,N#CCN(CCn1cnc2c(=O)[nH]cnc21)CCP(=O)(O)O,Non-toxic,> 100 µg/mL,Non-toxic,Non-toxic,> 100 µg/mL,> 100 µg/mL,47000 nM,Non-toxic,≥ 250000 nM
150 nM,Nc1nc2c(ncn2CCN(CCC(=O)O)CCP(=O)(O)O)c(=O)[nH]1,Non-toxic,> 100 µg/mL,Non-toxic,Non-toxic,> 100 µg/mL,> 100 µg/mL,50 nM,Non-toxic,200 nM
22000 nM,COC(=O)CCCN(CCn1cnc2c(=O)[nH]cnc21)CCP(=O)(O)O,Non-toxic,> 100 µg/mL,Non-toxic,Non-toxic,> 100 µg/mL,> 100 µg/mL,> 250000 nM,Non-toxic,≥ 220000 nM
